Assay results published in ChEMBL document CHEMBL1125498, “N-methylated analogs of Ac[Nle28,31]CCK(26-33): synthesis, activity, and receptor selectivity” (J Med Chem, 1992).
Where a SMILES comes first, the peptide text is derived from it. [ ]: non-standard residue; d: D form. sY = N[C@@H](Cc1ccc(OS(=O)(=O)O)cc1)C(=O)O; Nle = CCCC[C@H](N)C(=O)O

Tests used:
[1] = molecular target: Gastrin/cholecystokinin type B receptor (Cavia porcellus); test: In vitro smooth muscle contraction activity in guinea pig stomach consisting of CCK/gastrin receptor subtype
Cavia porcellus [2] = species on record: Cavia porcellus; test: Relative Potency(RP %) (EC50) was calculated by using smooth muscle contraction assay in guinea pig stomach with relative to Ac[Nle28,31]CCK(26-33)(EC50); assay type: functional, Muscle tissue
Summary of the method: (§1)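 Same isolated guinea pig tissue contraction set-up: 90 min equilibration, isometric force, increasing peptide concentrations with three washes at 5–15-min intervals, 100 nM carbachol control.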

[3] = molecular target: Cholecystokinin receptor (Cavia porcellus); test: In vitro smooth muscle contraction activity in guinea pig ileum consists of two or three CCK receptor subtypes
Cavia porcellus [4] = species on record: Cavia porcellus; test: Relative Potency(RP %) (EC50) was calculated by using smooth muscle contraction assay in guinea pig ileum with relative to Ac[Nle28,31]CCK(26-33)(EC50); assay type: functional
Summary of the method: as §1

Cavia porcellus [5] = species on record: Cavia porcellus; test: Relative Potency(RP %) (EC50) was calculated by using smooth muscle contraction assay in guinea pig gallbladder with relative to Ac[Nle28,31]CCK(26-33)(EC50); assay type: functional, Muscle tissue
Summary of the method: as §1

[6] = molecular target: T1, Cholecystokinin receptor type A (Cavia porcellus, UniProt Q63931); test: In vitro smooth muscle contraction activity in guinea pig gall bladder cholecystokinin type A receptor; assay type: functional, tissue-based
T1 sequence (Q63931 whole entry): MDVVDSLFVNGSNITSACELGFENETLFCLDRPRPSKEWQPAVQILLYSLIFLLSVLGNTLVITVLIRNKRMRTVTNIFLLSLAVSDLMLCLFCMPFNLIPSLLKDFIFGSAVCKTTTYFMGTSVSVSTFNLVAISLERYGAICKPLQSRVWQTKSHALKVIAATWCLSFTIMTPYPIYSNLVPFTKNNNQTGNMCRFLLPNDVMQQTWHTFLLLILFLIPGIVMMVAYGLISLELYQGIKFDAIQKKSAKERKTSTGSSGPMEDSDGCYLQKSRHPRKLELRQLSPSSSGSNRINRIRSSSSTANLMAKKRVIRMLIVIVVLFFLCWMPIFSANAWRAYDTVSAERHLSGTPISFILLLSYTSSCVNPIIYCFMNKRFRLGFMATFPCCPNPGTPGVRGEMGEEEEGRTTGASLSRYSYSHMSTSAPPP
Summary of the method: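 Isolated guinea pig tissue strips, equilibrated 90 min with periodic tension readjustment and bath changes. Isometric force recorded. Cumulative-free concentration-response curves from increasing peptide concentrations, strips washed three times with 5–15-min intervals between doses. Carbachol test dose (100 nM) measured before, during and after as control. EC50 from curves; points in duplicate, mean ± SEM of at least three experiments.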

| SMILES | EC50 [1] [nM] | EC50 [3] [nM] | EC50 [6] [nM] | Relative Potency (Cavia porcellus [2]) | Relative Potency (Cavia porcellus [4]) | Relative Potency (Cavia porcellus [5]) |
| --- | --- | --- | --- | --- | --- | --- |
| CCCC[C@H](NC(=O)[C@H](Cc1ccc(OS(=O)(=O)O)cc1)NC(=O)[C@H](CC(=O)O)NC(C)=O)C(=O)NCC(=O)N[C@@H](Cc1c[nH]c2ccccc12)C(=O)N(C)[C@@H](CCCC)C(=O)N[C@@H](CC(=O)O)C(=O)N[C@@H](Cc1ccccc1)C(N)=O | 140 | 37 | 20 | 10 | 4 | 6 |
| CCCC[C@H](NC(=O)[C@H](Cc1c[nH]c2ccccc12)NC(=O)CN(C)C(=O)[C@H](CCCC)NC(=O)[C@H](Cc1ccc(OS(=O)(=O)O)cc1)NC(=O)[C@H](CC(=O)O)NC(C)=O)C(=O)N[C@@H](CC(=O)O)C(=O)N[C@@H](Cc1ccccc1)C(N)=O |  |  | 0.1 |  |  |  |
| CCCC[C@H](NC(=O)[C@H](Cc1ccc(OS(=O)(=O)O)cc1)NC(=O)[C@H](CC(=O)O)NC(C)=O)C(=O)NCC(=O)N(C)[C@@H](Cc1c[nH]c2ccccc12)C(=O)N[C@@H](CCCC)C(=O)N[C@@H](CC(=O)O)C(=O)N[C@@H](Cc1ccccc1)C(N)=O |  |  | 53 |  |  |  |
| CCCC[C@H](NC(=O)[C@H](Cc1c[nH]c2ccccc12)NC(=O)[C@@H]1CCCN1C(=O)[C@H](CCCC)NC(=O)[C@H](Cc1ccc(OS(=O)(=O)O)cc1)NC(=O)[C@H](CC(=O)O)NC(C)=O)C(=O)N[C@@H](CC(=O)O)C(=O)N[C@@H](Cc1ccccc1)C(N)=O (Ac-D[sY][Nle]PW[Nle]DF-NH2) | 54 | 104 | 60 | 25 | 1.3 | 2 |

Further lines, with some results ahead:

| EC50 [1] [nM] | EC50 [3] [nM] | EC50 [6] [nM] | SMILES | Relative Potency (Cavia porcellus [2]) | Relative Potency (Cavia porcellus [4]) | Relative Potency (Cavia porcellus [5]) |
| --- | --- | --- | --- | --- | --- | --- |
|  |  | 2 | CCCC[C@H](NC(=O)[C@H](Cc1ccc(OS(=O)(=O)O)cc1)NC(=O)[C@H](CC(=O)O)NC(C)=O)C(=O)NCC(=O)N[C@@H](Cc1c[nH]c2ccccc12)C(=O)N[C@@H](CCCC)C(=O)N(C)[C@@H](CC(=O)O)C(=O)N[C@@H](Cc1ccccc1)C(N)=O |  |  |  |
|  |  | 1.2 | CCCC[C@H](NC(=O)[C@H](Cc1ccc(OS(=O)(=O)O)cc1)NC(=O)[C@H](CC(=O)O)NC(C)=O)C(=O)NCC(=O)N[C@@H](Cc1c[nH]c2ccccc12)C(=O)N[C@@H](CCCC)C(=O)N[C@@H](CC(=O)O)C(=O)N[C@@H](Cc1ccccc1)C(N)=O |  |  |  |
|  |  | 3 | CCCC[C@H](NC(=O)[C@H](Cc1ccc(OS(=O)(=O)O)cc1)NC(=O)[C@H](CC(=O)O)NC(C)=O)C(=O)NCC(=O)N[C@@H](Cc1c[nH]c2ccccc12)C(=O)N[C@@H](CCCC)C(=O)N[C@@H](CC(=O)O)C(=O)N(C)[C@@H](Cc1ccccc1)C(N)=O |  |  |  |
|  |  | 1.4 | CCCC[C@H](NC(=O)[C@H](Cc1c[nH]c2ccccc12)NC(=O)CNC(=O)[C@H](CCCC)NC(=O)[C@H](Cc1ccc(OS(=O)(=O)O)cc1)N(C)C(=O)[C@H](CC(=O)O)NC(C)=O)C(=O)N[C@@H](CC(=O)O)C(=O)N[C@@H](Cc1ccccc1)C(N)=O |  |  |  |
